{"source": "the RNAGym collection of RNA variant scans (doi:10.1126/science.aae0568)", "parents": {"B1": {"name": "tRNA (parent)", "chain": "GUUCCGUUGGCGUAAUGGUAACGCGUCUCCCUCCUAAGGAGAAGACUGCGGGUUCGAGUCCCGUACGGAACG"}}, "note": "Fewer inactive variants are shown than the library holds."}
{"variants_of": "B1", "experiment": "yeast fitness relative to wild type (ratio to wild type); higher = fitter; tRNA-Arg(CCU), competitive growth, 37 C, YPD", "outline": "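The tRNA-Arg(CCU) gene variants were made by chemical synthesis with a 3% per-site mutation rate at 69 sites and inserted at the native genomic locus of Saccharomyces cerevisiae. After pooling, the strains were competed in YPD at 37°C for 24 hours in six parallel replicates. Gene amplicons from the start population and each end population were read by 100-nucleotide paired-end sequencing, and Darwinian fitness relative to wild type was taken from genotype frequency changes. Genotypes needed ≥ 100 starting reads, and estimates < 0.5 were set to 0.5.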"}
{"variant": "U19G G25A", "yeast fitness": 0.958}
{"variant": "U19C C27U C46A C62G A69U", "yeast fitness": "≤ 0.5"}
{"variant": "U19C G25A A37U C62A U64C", "yeast fitness": "≤ 0.5"}
{"variant": "U19C U26A G67C", "yeast fitness": 0.57}
{"variant": "U19C C22G G63C G68U", "yeast fitness": "≤ 0.5"}
{"variant": "U19C G48A", "yeast fitness": 1.04}
{"variant": "U19G A43C U53C C55G A70U", "yeast fitness": "≤ 0.5"}
{"variant": "U19G G41C", "yeast fitness": 0.622}
{"variant": "U19G G41U", "yeast fitness": 0.691}
{"variant": "U19C C29U A57C G68C", "yeast fitness": "≤ 0.5"}
{"variant": "U19C G39A G58A", "yeast fitness": 0.613}
{"variant": "U19C C49U", "yeast fitness": 0.999}
{"variant": "U19C C49A", "yeast fitness": 0.606}
{"variant": "U19C C24U C66U", "yeast fitness": 0.712}
{"variant": "A20C A36C A45C", "yeast fitness": 0.592}
{"variant": "U19C G48C A57G", "yeast fitness": 0.565}
{"variant": "U19C C27G A65U G68U", "yeast fitness": "≤ 0.5"}
{"variant": "U19G A43U A65G G68A", "yeast fitness": 0.512}
{"variant": "A20C A21C", "yeast fitness": 0.608}
{"variant": "U19C C22G G25C C33U G39C C62G", "yeast fitness": "≤ 0.5"}
{"variant": "U19C C34U C49A G56C C62A A65C", "yeast fitness": "≤ 0.5"}
{"variant": "U19C G67C", "yeast fitness": 0.931}
{"variant": "U19C G67U", "yeast fitness": 1.07}
{"variant": "U19C G67A", "yeast fitness": 1}
{"variant": "U19C C34U A43U A70C", "yeast fitness": 0.572}
{"variant": "U19C G25C", "yeast fitness": 1.04}
{"variant": "U19G C55G", "yeast fitness": 0.651}
{"variant": "U19G C30A A43U", "yeast fitness": 0.601}
{"variant": "U19C A40U C55U A65G", "yeast fitness": "≤ 0.5"}
{"variant": "U19G U47G G58C", "yeast fitness": "≤ 0.5"}
{"variant": "U19C C22U G50A U64C", "yeast fitness": "≤ 0.5"}
{"variant": "U19C A37G G44C G58A A65G", "yeast fitness": 0.63}
{"variant": "U19C U64A", "yeast fitness": 0.898}
{"variant": "U19C U64C", "yeast fitness": 0.893}
{"variant": "U19C U64G", "yeast fitness": 0.789}
{"variant": "A20C A36G A45U A65G", "yeast fitness": 0.614}
{"variant": "U19C C33G A36U G44A", "yeast fitness": "≤ 0.5"}
{"variant": "A20C A36U A65U", "yeast fitness": "≤ 0.5"}
{"variant": "U19G C22U C31U A40U A69U", "yeast fitness": 0.569}
{"variant": "U19G C31A G39C C62G G68A", "yeast fitness": "≤ 0.5"}
{"variant": "U19C G50C", "yeast fitness": 0.613}
{"variant": "A20C A21U G41A", "yeast fitness": "≤ 0.5"}
{"variant": "U19C C24G U35A", "yeast fitness": 0.804}
{"variant": "U19G A20U C27G C66U", "yeast fitness": "≤ 0.5"}
{"variant": "U19C C55G A65C", "yeast fitness": "≤ 0.5"}
{"variant": "U19G G39C", "yeast fitness": 0.75}
{"variant": "U19G G39A", "yeast fitness": 1.07}
{"variant": "U19C C31G", "yeast fitness": 0.841}
{"variant": "U19C C31U", "yeast fitness": 0.986}
{"variant": "A20C A21C G39A U53A", "yeast fitness": "≤ 0.5"}
{"variant": "U19C C24G A37U U47A A57G", "yeast fitness": "≤ 0.5"}
{"variant": "U19C C24G A37U G56A A65C", "yeast fitness": "≤ 0.5"}
{"variant": "U19C G38C G44C C46A G68C", "yeast fitness": "≤ 0.5"}
{"variant": "U19C C27G", "yeast fitness": 0.579}
{"variant": "U19C C27U", "yeast fitness": 1.08}
{"variant": "U19G C46U", "yeast fitness": 0.962}
{"variant": "U19G C46A", "yeast fitness": 0.932}
{"variant": "U19G C49U U54C C62A", "yeast fitness": "≤ 0.5"}
{"variant": "U19G C29U G39C A42U G67A", "yeast fitness": 0.537}
{"variant": "U19C G52C U64A", "yeast fitness": "≤ 0.5"}
{"variant": "U19C G41C A70U", "yeast fitness": 0.671}
{"variant": "U19C U47C", "yeast fitness": 0.905}
{"variant": "U19C U47A", "yeast fitness": 0.896}
{"variant": "U19C G23A C24G A40U A65U", "yeast fitness": "≤ 0.5"}
{"variant": "U19G A21U C29G A37U", "yeast fitness": "≤ 0.5"}
{"variant": "U19G", "yeast fitness": 0.975}
{"variant": "U19G A20U G56A", "yeast fitness": 0.789}
{"variant": "U19C C24U C49A U54C C60G", "yeast fitness": "≤ 0.5"}
{"variant": "U19G C33U A40C A45C", "yeast fitness": "≤ 0.5"}
{"variant": "U19C C22G C24A G39C A45U", "yeast fitness": 0.572}
{"variant": "U19C C22G C24A G39C A45C", "yeast fitness": 0.916}
{"variant": "U19C U26A C46U", "yeast fitness": 0.901}
{"variant": "U19C G25C U54C C61G", "yeast fitness": "≤ 0.5"}
{"variant": "U19G G41C A43U", "yeast fitness": 0.512}
{"variant": "U19G A65G A70C", "yeast fitness": 0.733}
{"variant": "U19C G41C A65G", "yeast fitness": 0.663}
{"variant": "U19C A40C G50A", "yeast fitness": 0.664}
{"variant": "U19G A20C U26C G41A C62G", "yeast fitness": "≤ 0.5"}
{"variant": "U19C C22U C61A A70G", "yeast fitness": "≤ 0.5"}
{"variant": "U19C C31A A69U", "yeast fitness": 0.534}
{"variant": "U19C C22U G67A", "yeast fitness": 0.772}
{"variant": "U19C C24G C33A", "yeast fitness": "≤ 0.5"}
{"variant": "U19C A43U C49U", "yeast fitness": 0.698}
{"variant": "U19C G44C", "yeast fitness": 1}
{"variant": "U19C C24G A37U C46U U47A", "yeast fitness": "≤ 0.5"}
{"variant": "U19C A37G C49A", "yeast fitness": "≤ 0.5"}
{"variant": "U19C C24G G50C", "yeast fitness": 0.768}
{"variant": "U19G A37G C66U A69U", "yeast fitness": 0.691}
{"variant": "U19C C31U G56A", "yeast fitness": 0.954}
{"variant": "U19G A45C A70U", "yeast fitness": 0.557}
{"variant": "A20C A21G C24U U26C", "yeast fitness": "≤ 0.5"}
{"variant": "A20C A36U A45U U53A", "yeast fitness": "≤ 0.5"}
{"variant": "U19G G48A C49A", "yeast fitness": 0.574}
{"variant": "U19C C24G", "yeast fitness": 0.621}
{"variant": "U19C C24A", "yeast fitness": 0.601}
{"variant": "U19C C24U A40C", "yeast fitness": 0.663}
{"variant": "U19C U53A", "yeast fitness": 0.689}
{"variant": "U19C C31G C49U", "yeast fitness": 0.736}
{"variant": "U19C A37G G56C", "yeast fitness": "≤ 0.5"}
{"variant": "U19G U59C A69C", "yeast fitness": 0.658}
{"variant": "U19C G51C C66U", "yeast fitness": "≤ 0.5"}
{"variant": "U19C U35A G38A A42G A69G A70G", "yeast fitness": "≤ 0.5"}
{"variant": "U19C A40C U53A", "yeast fitness": 0.532}
{"variant": "U19G U32C G52A G58C", "yeast fitness": "≤ 0.5"}
{"variant": "A20C A21G U64G", "yeast fitness": 0.558}
{"variant": "U19G U35C A43U A65G G68A", "yeast fitness": "≤ 0.5"}
{"variant": "U19C U28C", "yeast fitness": 0.992}
{"variant": "A20C A37C A43G U54A", "yeast fitness": "≤ 0.5"}
{"variant": "U19G C49U A69C", "yeast fitness": "≤ 0.5"}
{"variant": "U19C C29G C31A", "yeast fitness": "≤ 0.5"}
{"variant": "U19C C31U G56A G67A", "yeast fitness": 0.601}
{"variant": "U19C C22U C55A C66U", "yeast fitness": "≤ 0.5"}
{"variant": "U19G C29U A40C A65G", "yeast fitness": "≤ 0.5"}
{"variant": "U19C U28C G67C", "yeast fitness": 0.638}
{"variant": "U19C G50A C55A C62U", "yeast fitness": "≤ 0.5"}
{"variant": "U19C U32C U64A", "yeast fitness": 0.501}
{"variant": "A20C A21G C66U", "yeast fitness": 0.737}
{"variant": "U19C C31U C33G G41A C55U C61A", "yeast fitness": "≤ 0.5"}
{"variant": "U19G C22U C31U A40U C55G A65C", "yeast fitness": "≤ 0.5"}
{"variant": "U19C C24G A37U U47A", "yeast fitness": 0.524}
{"variant": "U19C C27A C30G U54A G56A", "yeast fitness": 0.671}
{"variant": "U19C C30A", "yeast fitness": 1.03}
{"variant": "A20C A21G G23A C66A", "yeast fitness": "≤ 0.5"}
{"variant": "U19C C49A C62A", "yeast fitness": "≤ 0.5"}
{"variant": "U19C A42C", "yeast fitness": 1.06}
{"variant": "U19C A42G", "yeast fitness": 0.774}
{"variant": "A20C A37C C49G", "yeast fitness": "≤ 0.5"}
{"variant": "U19C C31A A36C G44A A57U", "yeast fitness": "≤ 0.5"}
{"variant": "A20C A37C A43G", "yeast fitness": 0.57}
{"variant": "U19G U26C C29G A57U A69U A70C", "yeast fitness": "≤ 0.5"}
{"variant": "U19C A43U C49U C62U", "yeast fitness": 0.573}
{"variant": "U19G C29U C49U", "yeast fitness": "≤ 0.5"}
{"variant": "U19C C55U C61G", "yeast fitness": 0.596}
{"variant": "U19C C24A G58A C66U", "yeast fitness": "≤ 0.5"}
{"variant": "U19C U53C G56A", "yeast fitness": 0.622}
{"variant": "U19G G44A", "yeast fitness": 0.953}
{"variant": "U19C C24U C61U", "yeast fitness": 0.787}
{"variant": "U19G C22G C34U", "yeast fitness": 0.559}
{"variant": "U19C G48A C62A U64C", "yeast fitness": 0.636}
{"variant": "U19C G56C", "yeast fitness": 0.67}
{"variant": "U19C C22U G44C", "yeast fitness": 0.551}
{"variant": "A20C A21C C30G G39C A42G", "yeast fitness": 0.631}
{"variant": "U19G C34U G68C", "yeast fitness": 0.591}
{"variant": "U19C C22G A70U", "yeast fitness": 0.743}
{"variant": "U19C G68A", "yeast fitness": 0.878}
{"variant": "U19C C30G C33G U53A", "yeast fitness": "≤ 0.5"}
{"variant": "U19C A37U", "yeast fitness": 1.08}
{"variant": "U19C A37G", "yeast fitness": 0.784}
{"variant": "U19C U28A C55G", "yeast fitness": "≤ 0.5"}
{"variant": "U19C C62U", "yeast fitness": 0.925}
{"variant": "A20C A37C A43G C61U", "yeast fitness": "≤ 0.5"}
{"variant": "U19G A20U G58C", "yeast fitness": 0.716}
{"variant": "U19C U26A", "yeast fitness": 0.945}
{"variant": "U19G C29A U54A", "yeast fitness": "≤ 0.5"}
{"variant": "U19C C30G G51C", "yeast fitness": "≤ 0.5"}
{"variant": "U19C A45C G68C", "yeast fitness": "≤ 0.5"}
{"variant": "U19G C49U C60A C66G", "yeast fitness": "≤ 0.5"}
{"variant": "A20C A36U", "yeast fitness": 0.635}
{"variant": "A20C A36C", "yeast fitness": "≤ 0.5"}
{"variant": "A20C A21G C24U", "yeast fitness": 0.647}
{"variant": "U19C C29G U47A", "yeast fitness": "≤ 0.5"}
{"variant": "U19C G67U A69G", "yeast fitness": 0.751}
{"variant": "U19C C27A C31G U32C G39C", "yeast fitness": "≤ 0.5"}
{"variant": "U19G C49U G50U", "yeast fitness": "≤ 0.5"}
{"variant": "U19G A70G", "yeast fitness": 0.847}
{"variant": "U19C C24U A69C", "yeast fitness": 0.789}
{"variant": "U19C C29U C34A", "yeast fitness": "≤ 0.5"}
